Source: ChEMBL document CHEMBL1133430, “8-Methylureido-4,5-dihydro-4-oxo-10H-imidazo[1,2-a]indeno[1,2-e]pyrazines: highly potent in vivo AMPA antagonists” (Bioorg Med Chem Lett, 2000)

Key:
[1] = organism: Rattus norvegicus; assay: The compound was tested for its inhibition of currents generated by 50 uM Kainate in Xenopus oocytes injected with rat brain mRNA; format: functional
Method in brief: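 Xenopus oocytes injected with rat brain mRNA; AMPA receptor currents evoked by a submaximal kainate concentration, recorded electrophysiologically. Drug stocks in water or DMSO, diluted into recording medium. IC50 obtained by nonlinear least-squares fit to a sigmoidal equation.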

[2] = tested on: Mus musculus; assay: Tested in vivo as the dose which protected 50% of the animals from a tonic convulsion (six male CDI mice/dose of compound) after intraperitoneal administration in MES test; format: functional
Method in brief: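 Maximal electroshock (MES) convulsions in male CD1 mice. Compound given ip in 1% Tween-80 in water, 30 min before challenge. Six mice per dose, at least three doses plus a vehicle-alone group. ED50 (mg/kg) is the dose protecting 50% of animals from tonic convulsion.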

[3] = target: Glutamate NMDA receptor; assay: In vitro affinity for N-methyl-D-aspartate glutamate receptor 1 using [3H]5,7-dichlorokynurenate([3H]-DCKA) as ligand; format: protein-complex assay
Method in brief: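 Competition binding on rat cerebral cortex membranes at the NMDA receptor glycine site. IC50 is the mean of at least three determinations, each using at least three test concentrations run in triplicate.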

[4] = target: Glutamate receptor ionotropic, AMPA (Rattus norvegicus, UniProt P19490+P19491+P19492+P19493); assay: The compound was tested for its affinity for Ionotropic glutamate receptor AMPA in in vitro binding assay on rat cortical membrane preparations using [3H]AMPA as ligand
[5] = tested on: Mus musculus; assay: Tested in vivo as the dose which protected 50% of the animals from a tonic convulsion (six male CDI mice/dose of compound) after intraperitoneal administration in DBA test; format: functional
Method in brief: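 Audiogenic seizure test in DBA/2 mice. Compound given ip in 1% Tween-80 in water, 30 min before the sound challenge. Six mice per dose, three doses plus a vehicle-treated group.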

[6] = tested on: Mus musculus; assay: Tested in vivo as the dose which protected 50% of the animals from a tonic convulsion (six male CDI mice/dose of compound) after intravenous administration in MES test; format: functional
Method in brief: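 Maximal electroshock (MES) convulsions in male CD1 mice. Compound given iv in saline, 5 min before challenge. Six mice per dose, at least three doses plus a vehicle-alone group. ED50 (mg/kg) is the dose protecting 50% of animals from tonic convulsion.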

[7] = tested on: Mus musculus; assay: Tested in vivo as the dose which protected 50% of the animals from a tonic convulsion (six male CDI mice/dose of compound) after subcutaneous administration in MES test; format: functional; details: sc
Method in brief: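 Maximal electroshock (MES) convulsions in male CD1 mice. Compound given sc in 1% Tween-80 in water, 30 min before challenge. Six mice per dose, at least three doses plus a vehicle-alone group. ED50 (mg/kg) is the dose protecting 50% of animals from tonic convulsion.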

[8] = Mus musculus, ip, read-out: ED50

| Structure (SMILES) | IC50 [3] [µM] | IC50 [4] [µM] | further results |
| --- | --- | --- | --- |
| Oc1nc2c(n3ccnc13)Cc1ccccc1-2 | – | – | Kb ([1]; Rattus norvegicus): 0.0018 µM; ED50 ([2]; ip): 62 mg/kg |
| O=C(Nc1ccc2c(c1)Cc1c-2nc(O)c2nccn12)c1ccccc1 | > 100 | 0.45 | – |
| COc1ccc2c(c1)Cc1c-2nc(O)c2nccn12 | 5.3 | 3.3 | – |
| CC(=O)Nc1ccc2c(c1)Cc1c-2nc(O)c2nccn12 | 10 | 3.25 | – |
| O=C(Cc1ccccc1)Nc1ccc2c(c1)Cc1c-2nc(O)c2nccn12 | 100 | 0.18 | – |
| Nc1ccc2c(c1)Cc1c-2nc(O)c2nccn12 | 22 | 5.6 | – |
| O=C(NCCc1ccccc1)Nc1ccc2c(c1)Cc1c-2nc(O)c2nccn12 | > 100 | 0.13 | – |
| CNC(=O)Nc1cccc2c1Cc1c-2nc(O)c2nccn12 | 2.3 | 0.3 | – |
| Oc1nc2c(n3ccnc13)Cc1cc(Br)ccc1-2 | > 100 | 2 | – |
| CNC(=O)Nc1ccc2c(c1)C(CC(=O)O)c1c-2nc(O)c2nccn12 (racemic) | 14 | 0.008 | ED50 [5]: 0.6 mg/kg; ED50 [6]: 1 mg/kg; IC50 [1]: 0.02 µM; ED50 [2]: 1.8 mg/kg; ED50 [7]: 2 mg/kg |
| Cc1ccc2c(c1)Cc1c-2nc(O)c2nccn12 | > 100 | 30 | – |
| CNC(=O)Nc1ccc2c(c1)C(CC(=O)O)c1c-2nc(O)c2nccn12 (single isomer, unassigned; (+)) | 10 | 0.004 | ED50 [5]: 0.9 mg/kg; IC50 [1]: 0.002 µM; ED50 [2]: 1 mg/kg |
| Oc1nc2c(n3ccnc13)Cc1cc(F)ccc1-2 | 7.8 | 0.25 | – |
| O=S(=O)(O)c1ccc2c(c1)Cc1c-2nc(O)c2nccn12 | > 100 | 30 | – |
| CCNC(=O)Nc1ccc2c(c1)Cc1c-2nc(O)c2nccn12 | 10 | 0.086 | – |
| CNC(=O)Nc1ccc2c(c1)C(CC(=O)O)c1c-2nc(O)c2nccn12 (stereo in doubt; (-)-3) | – | 0.039 | ED50 [5]: 4.4 mg/kg; IC50 [1]: 0.0067 µM; ED50 [2]: 7 mg/kg |

| Structure (SMILES) | IC50 [3] [µM] | IC50 [4] [µM] | further results |
| --- | --- | --- | --- |
| O=C(Nc1ccccc1)Nc1ccc2c(c1)Cc1c-2nc(O)c2nccn12 | > 100 | 0.62 | – |
| Oc1nc2c(n3ccnc13)Cc1ccc(F)cc1-2 | 1 | 0.97 | – |
| CCOC(=O)Nc1ccc2c(c1)Cc1c-2nc(O)c2nccn12 | 8.4 | 0.67 | – |
| Oc1nc2c(n3ccnc13)Cc1c(Cl)cccc1-2 | 100 | 17 | – |
| CNC(=O)Nc1ccc2c(c1)/c(=C/C(=O)O)c1c2nc(O)c2nccn21 | 100 | 0.019 | ED50 [5, 8]: 1.6 mg/kg; ED50 [6]: 5.6 mg/kg; IC50 ([1]; Rattus norvegicus): 0.003 µM; ED50 [2, 8]: 11 mg/kg |
| NC(=O)Nc1ccc2c(c1)Cc1c-2nc(O)c2nccn12 | > 100 | 1.25 | – |
| O=c1[nH]c2cc(-n3ccnc3)c([N+](=O)[O-])cc2[nH]c1=O [YM-90K] | – | – | ED50 ([5]; ip): 15 mg/kg; ED50 [6]: 12 mg/kg; IC50 ([1]; Rattus norvegicus): 0.26 µM; ED50 ([2]; ip): 12 mg/kg |
| CN(C)C(=O)Nc1ccc2c(c1)Cc1c-2nc(O)c2nccn12 | 100 | 0.037 | – |
| Oc1nc2c(n3ccnc13)Cc1cc(-n3ccnc3)ccc1-2 | > 100 | 100 | – |
| Oc1nc2c(n3ccnc13)Cc1c(F)cccc1-2 | 100 | 0.9 | – |
| CNC(=O)Nc1ccc2c(c1)Cc1c-2nc(O)c2nccn12 | 100 | 0.018 | – |
| Oc1nc2c(n3ccnc13)Cc1cc(Cl)ccc1-2 | > 100 | 16 | – |
| O=C(NCc1ccccc1)Nc1ccc2c(c1)Cc1c-2nc(O)c2nccn12 | 100 | 0.11 | – |
| Oc1nc2c(n3ccnc13)Cc1ccc(Cl)cc1-2 | 0.18 | 3 | – |
| Cc1ccc2c(c1)-c1nc(O)c3nccn3c1C2 | 2.1 | > 100 | – |
